Measurements as given in ChEMBL document CHEMBL1828618, “Synthesis and biological activity of novel tiliroside derivants” (Eur J Med Chem, 2011).

test system: HepG2; experiment: Increase in glucose consumption in insulin-resistant human HepG2 cells after 24 hrs; type: functional, cell-based; settings: HepG2, 24 h
Method in brief: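 HepG2 grown in high-glucose DMEM with 10% FBS, then plated 24 h. Made insulin-resistant with 10^-7 M insulin for 36 h in serum-free, phenol red-free high-glucose DMEM. Washed, then exposed to test agents at several concentrations for 24 h. Medium glucose measured by kit. Consumption gain expressed as % over the insulin-resistant model group. EC50 derived.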

EC50	SMILES
> 20000 nM	CCCCCCCCOc1ccc(/C=C/C(=O)COc2c(-c3ccc(O)cc3)oc3cc(O)cc(O)c3c2=O)cc1
> 20000 nM	O=C(/C=C/c1ccc(C(F)(F)F)cc1)COc1c(-c2ccc(O)cc2)oc2cc(O)cc(O)c2c1=O
15 nM	CC(C)c1ccc(/C=C/C(=O)COc2c(-c3ccc(O)cc3)oc3cc(O)cc(O)c3c2=O)cc1
2590 nM	O=C(/C=C/c1ccc(Cl)c(Cl)c1)COc1c(-c2ccc(O)cc2)oc2cc(O)cc(O)c2c1=O
5070 nM	COc1ccc(/C=C/C(=O)COc2c(-c3ccc(O)cc3)oc3cc(O)cc(O)c3c2=O)cc1O
155 nM	O=C(/C=C/c1ccc(O)cc1)OC[C@H]1O[C@@H](Oc2c(-c3ccc(O)cc3)oc3cc(O)cc(O)c3c2=O)[C@H](O)[C@@H](O)[C@@H]1O [TILIROSIDE]
6190 nM	COc1cc(/C=C/C(=O)COc2c(-c3ccc(O)cc3)oc3cc(O)cc(O)c3c2=O)ccc1O
10 nM	Cc1ccc(/C=C/C(=O)COc2c(-c3ccc(O)cc3)oc3cc(O)cc(O)c3c2=O)cc1
42 nM	CCOc1ccc(/C=C/C(=O)COc2c(-c3ccc(O)cc3)oc3cc(O)cc(O)c3c2=O)cc1
669 nM	O=C(/C=C/c1ccc(F)cc1)COc1c(-c2ccc(O)cc2)oc2cc(O)cc(O)c2c1=O
> 20000 nM	CCCCOc1ccc(/C=C/C(=O)COc2c(-c3ccc(O)cc3)oc3cc(O)cc(O)c3c2=O)cc1
> 20000 nM	COc1cc(/C=C/C(=O)COc2c(-c3ccc(O)cc3)oc3cc(O)cc(O)c3c2=O)ccc1OCc1ccccc1
270 nM	CN(C)C(=N)NC(=N)N [METFORMIN]
1080 nM	O=C(/C=C/c1ccc(Cl)cc1)COc1c(-c2ccc(O)cc2)oc2cc(O)cc(O)c2c1=O
> 20000 nM	COc1ccc(/C=C/C(=O)COc2c(-c3ccc(O)cc3)oc3cc(O)cc(O)c3c2=O)cc1Br
> 20000 nM	CCCCCCOc1ccc(/C=C/C(=O)COc2c(-c3ccc(O)cc3)oc3cc(O)cc(O)c3c2=O)cc1
3560 nM	O=C(/C=C/c1ccc(O)c(Cl)c1)COc1c(-c2ccc(O)cc2)oc2cc(O)cc(O)c2c1=O
3 nM	N#Cc1ccc(/C=C/C(=O)COc2c(-c3ccc(O)cc3)oc3cc(O)cc(O)c3c2=O)cc1
393 nM	O=C(/C=C/c1ccc(Br)cc1)COc1c(-c2ccc(O)cc2)oc2cc(O)cc(O)c2c1=O
149 nM	COc1ccc(/C=C/C(=O)COc2c(-c3ccc(O)cc3)oc3cc(O)cc(O)c3c2=O)cc1
473 nM	O=C(/C=C/c1ccccc1)COc1c(-c2ccc(O)cc2)oc2cc(O)cc(O)c2c1=O
658 nM	O=C(/C=C/c1ccc(OCc2ccccc2)cc1)COc1c(-c2ccc(O)cc2)oc2cc(O)cc(O)c2c1=O
> 20000 nM	CSc1ccc(/C=C/C(=O)COc2c(-c3ccc(O)cc3)oc3cc(O)cc(O)c3c2=O)cc1
13 nM	CC(C)(C)c1ccc(/C=C/C(=O)COc2c(-c3ccc(O)cc3)oc3cc(O)cc(O)c3c2=O)cc1
368 nM	O=C(/C=C/c1ccc(O)cc1)COc1c(-c2ccc(O)cc2)oc2cc(O)cc(O)c2c1=O

target: not listed separately; experiment: Inhibition of dephosphorylated glycogen phosphorylase; settings: not given

IC50	SMILES
9700 nM	O=c1c(O)c(-c2ccc(O)c(O)c2)oc2cc(O)c(O)c(O)c12 [QUERCETAGETIN]
11600 nM	O=c1cc(-c2ccc(O)c(O)c2)oc2cc(O)c(O)c(O)c12 [6-HYDROXYLUTEOLIN]
15700 nM	O=c1cc(-c2ccc(O)c(O)c2)oc2c(O)c(O)cc(O)c12 [HYPOLAETIN]

target: AMP-activated protein kinase, AMPK (Homo sapiens) (UniProt P54646+O43741+P54619+Q9UGJ0+Q9Y478+Q13131+Q9UGI9); experiment: Induction of AMPK phosphorylation in human HepG2 cells after 2 hrs by Western blot analysis; type: cell-based; settings: not given
Method in brief: (§1)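 HepG2 in 12-well plates exposed to increasing doses for 2 h. Lysed on ice in RIPA buffer (pH 7.2) with phosphatase and protease inhibitors. Run on 7.5% SDS-PAGE and blotted to PVDF. Blocked 1 h in 5% BSA, primary antibodies overnight at 4 °C, secondary 1 h at room temperature. Chemiluminescent detection. Means ± SE of 3 independent experiments.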

Activity	SMILES
Dose-dependent effect	N#Cc1ccc(/C=C/C(=O)COc2c(-c3ccc(O)cc3)oc3cc(O)cc(O)c3c2=O)cc1

test system: HepG2; experiment: Induction of ACC phosphorylation in human HepG2 cells after 2 hrs by Western blot analysis; type: cell-based; settings: not given; method in brief: as §1

SMILES	Activity
N#Cc1ccc(/C=C/C(=O)COc2c(-c3ccc(O)cc3)oc3cc(O)cc(O)c3c2=O)cc1	Dose-dependent effect
